# Columns and labels:
# Format in all cases: functional
# Mus musculus [1] = experiment: Analgesic activity for the inhibition of phenylquinone induced writhing (PQW) after subcutaneous administration to mice; conditions: sc
# Mus musculus [2] = experiment: Anticonvulsant activity to prevent pentamethylenetetrazole (MTZ) induced lethality in mice after oral administration
# Mus musculus [3] = experiment: Antidepressant activity to prevent tetrabenazine induced ptosis (TBZ) in mice after intraperitoneal administration; conditions: ip
# Mus musculus [4] = experiment: Antipsychotic activity to prevent amphetamine induced lethality in mice after oral administration
# How it was run: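 Male CD-1 mice in groups of ten, 18-28 g, dosed orally; controls got distilled water-Tween 80. d-Amphetamine sulfate 21 mg/kg sc 60 min post-drug, then aggregated five per wire cage at 80-84 °F. Dead mice replaced by marked untreated mice every 15 min. Deaths counted at 5 h post-amphetamine.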
# Mus musculus [5] = experiment: Delay in response to noxious heat stimuli in mice by tail flick method after subcutaneous administration; conditions: sc
# Mus musculus [6] = experiment: Tested for antipsychotic activity to prevent amphetamine induced lethality in mice after intraperitoneal administration; conditions: ip
# How it was run: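 Male CD-1 mice in groups of ten, 18-28 g, dosed ip; controls got distilled water-Tween 80. d-Amphetamine sulfate 21 mg/kg sc 60 min later, then aggregated five per wire cage at 80-84 °F. Dead mice replaced by marked untreated mice every 15 min. Deaths counted at 5 h post-amphetamine.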
# Mus musculus [7] = experiment: Tested for analgesic activity for the inhibition of phenylquinone induced writhing (PQW) after oral administration to mice
SMILES,ED50 (Mus musculus [1]) [mg/kg],ED50 (Mus musculus [2]) [mg/kg],ED50 (Mus musculus [3]) [mg/kg],ED50 (Mus musculus [4]) [mg/kg],ED50 (Mus musculus [5]) [mg/kg],ED50 (Mus musculus [6]) [mg/kg],ED50 (Mus musculus [7]) [mg/kg]
CNCCSC1Cc2ccccc2Oc2ccccc21 (stereo not given),4.8,50,0.9,> 20,11.6,–,–
c1ccc2c(c1)CC(SCCN1CCOCC1)c1ccccc1O2 (stereo not given),< 25,> 50,> 20,> 20,> 25,–,–
CN(C)CCSC1=Cc2ccccc2Oc2ccccc21,5.8,50,8.4,> 20,> 25,–,–
CN(CCSC1=Cc2ccccc2Oc2ccccc21)CC1CC1,6,> 50,> 20,–,> 25,–,–
CNCCSC1Cc2ccccc2Oc2ccc(SC)cc21 (stereo not given),6.4,50,12.7,> 20,> 25,–,–
CN(C)CCSC1=Cc2ccccc2Oc2ccc(F)cc21,10.3,> 50,–,> 20,23.9,–,–
CNCCSC1=Cc2ccccc2Oc2ccccc21,–,50,–,–,11.6,> 20,–
CNCCSC1=Cc2ccccc2Oc2ccc(SC)cc21,< 25,> 50,6.1,> 20,> 25,–,–
O=C(c1ccc(F)cc1)C1CCN(CCSC2Cc3ccccc3Oc3ccccc32)CC1 (stereo not given),10.9,> 50,> 20,> 20,> 25,–,9.5
CSc1ccc2c(c1)C(SCCN(C)C)Cc1ccccc1O2 (stereo not given),10.4,> 50,16,> 20,> 25,–,–
CN(C)CCSC1Cc2ccccc2Oc2ccccc21 (stereo not given),> 25,50,–,> 20,> 25,–,–
CSc1ccc2c(c1)C(SCCN(C)C)=Cc1ccccc1O2,5.3,> 50,9.4,> 20,14.1,–,–
CNCCSC1Cc2ccccc2Oc2ccc(Cl)cc21 (stereo not given),5.3,< 50,1.5,> 20,22.4,–,11.3
CNCCSC1=Cc2ccccc2Oc2ccc(Cl)cc21,16,> 50,5.9,> 20,> 25,–,–
Br.CCN(CC)CCSC1Cc2ccccc2Oc2ccc(SC)cc21 (stereo not given),25,> 50,> 20,> 20,> 25,–,–
Br.CN1CCN(CCSC2Cc3ccccc3Oc3ccccc32)CC1 (stereo not given),6.3,> 50,> 20,–,> 25,–,–
CN(C)CCSC1Cc2ccccc2Oc2ccc(Cl)cc21 (stereo not given),< 25,30,–,–,> 25,–,–
C1=C(SCCN2CCOCC2)c2ccccc2Oc2ccccc21,> 25,> 50,–,–,> 25,–,–
CSc1ccc2c(c1)C(SCCN(C(C)C)C(C)C)=Cc1ccccc1O2,> 25,> 50,25,–,> 25,–,–
CN(C)CCSC1=Cc2ccccc2Oc2ccc(Cl)cc21,> 25,> 50,> 20,> 20,> 25,–,–
CCNCCSC1Cc2ccccc2Oc2ccccc21 (stereo not given),6.6,> 50,20,–,> 25,–,–

SMILES,ED50 (Mus musculus [1]) [mg/kg],ED50 (Mus musculus [2]) [mg/kg],ED50 (Mus musculus [3]) [mg/kg],ED50 (Mus musculus [4]) [mg/kg],ED50 (Mus musculus [5]) [mg/kg],ED50 (Mus musculus [6]) [mg/kg],ED50 (Mus musculus [7]) [mg/kg]
CNCCSC1Cc2ccccc2Oc2ccc(F)cc21 (stereo not given),–,31.6,0.8,> 20,5.1,–,–
CCN(CC)CCSC1=Cc2ccccc2Oc2ccccc21,25,> 50,> 20,> 20,> 25,–,–
c1ccc(CCNCCSC2Cc3ccccc3Oc3ccccc32)cc1 (stereo not given),9.3,> 50,> 20,23,> 25,–,–
C1=C(SCCNCCc2ccccc2)c2ccccc2Oc2ccccc21,13.6,> 50,> 20,> 20,> 25,–,–
CN(C)CCSC1Cc2ccccc2Oc2ccc(F)cc21 (stereo not given),–,52.3,2,> 20,7.9,–,–
Fc1ccc2c(c1)C(SCCNCC1CC1)Cc1ccccc1O2 (stereo not given),10.7,> 50,> 20,> 20,> 25,–,–
CCN(CC)CCSC1Cc2ccccc2Oc2ccc(Cl)cc21 (stereo not given),14.8,> 50,> 20,–,> 25,–,–
CCN(CC)CCSC1=Cc2ccccc2Oc2ccc(SC)cc21,> 25,> 50,> 20,> 20,> 25,–,–
C=CCNCCSC1Cc2ccccc2Oc2ccc(F)cc21 (stereo not given),10.6,> 50,3.5,> 20,> 25,–,–
Fc1ccc2c(c1)C(SCCNCCc1ccccc1)Cc1ccccc1O2 (stereo not given),> 10,> 50,–,> 20,> 25,–,–
CCN(CC)CCSC1Cc2ccccc2Oc2ccccc21 (stereo not given),6.9,> 50,> 20,> 20,> 25,–,–
C#CCN(C)CCSC1=Cc2ccccc2Oc2ccccc21,25,> 50,12.2,–,> 25,–,–
CCN(C)CCSC1=Cc2ccccc2Oc2ccccc21,25,> 50,20,–,> 25,–,–
CCN(C)CCSC1=Cc2ccccc2Oc2ccc(SC)cc21,25,> 50,–,> 20,> 25,–,–
CC(C)=CCN1CC[C@]2(C)c3cc(O)ccc3C[C@H]1[C@H]2C [(+)-PENTAZOCINE],2.4,> 25,–,> 20,14.6,–,–
CN(C)CCCN1c2ccccc2Sc2ccc(Cl)cc21 [CHLORPROMAZINE],–,> 50,–,2.8,–,–,–
CN1C(=O)CN=C(c2ccccc2)c2cc(Cl)ccc21 [DIAZEPAM],–,1.4,–,> 20,–,–,–
CNCCSC1=Cc2ccccc2Oc2ccc(F)cc21 [FLURADOLINE],–,> 50,0.32,> 50,11.3,–,24.7
CN(C)CCCN1c2ccccc2CCc2ccccc21 [IMIPRAMINE],11,50,1.3,> 20,> 25,–,–
CN1CC[C@]23c4c5ccc(O)c4O[C@H]2[C@@H](O)C=C[C@H]3[C@H]1C5 [MORPHINE],0.36,> 25,8.1,> 20,–,–,–

# Source: ChEMBL document CHEMBL1121432, “Tricyclics with analgesic and antidepressant activity. 1. [[(Alkylamino)ethyl]thio]dibenz[b,f]oxepins and 10,11-dihydro derivatives” (1980)
